Activity calls are given as the source filed them. The rule behind the calls is not given here.
Key:
HT-22 [1] = assay: Neuroprotective activity against glutamate-induced apoptotic cell death in mouse HT22 cells at 50 to 100 uM after 10 hrs by Alexa fluor-488 annexin V/PI staining based cytometric analysis; type: functional
Procedure, shortened: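 HT22 cells were seeded at 2 × 10^5 per well and treated with 5 mM glutamate and 50 or 100 μM compound for 10 h. Cells were harvested, washed in PBS, and equal numbers were labelled with Alexa Fluor 488 annexin V in binding buffer for 20 min, then with propidium iodide. Cells were counted by image-based cytometry as % annexin V-positive; mean ± SEM.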

HT-22 [2] = assay: Neuroprotective activity against glutamate-induced neuronal cell death in mouse HT22 cells assessed as increase in cell viability at 50 to 100 uM after 24 hrs by microscopy; type: functional, cell-based
HT-22 [3] = assay: Neuroprotective activity against glutamate-induced neuronal cell death in mouse HT22 cells assessed as increase in cell viability after 24 hrs by Ez-CyTox reagent based assay; type: functional
Procedure, shortened: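 HT22 cells (DMEM/10% FBS, 37 °C, 5% CO2) were plated at 1 × 10^4 per well and left to adhere for 24 h. Glutamate (5 mM final) was added together with compounds for 24 h. EZ-Cytox reagent was applied for 30 min and absorbance read at 450 nm. Viability is given as % of untreated live control; mean ± SEM.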

HT-22 [4] = assay: Inhibition of glutamate-induced intracellular calcium level in mouse HT22 cells at 50 uM after 8 hrs by Flu-4 AM probe based fluorescence microscopic analysis relative to control; type: functional
Procedure, shortened: (§1)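 HT22 mouse hippocampal cells (DMEM, 10% FBS, penicillin/streptomycin, 37 °C, 5% CO2) were seeded at 5 × 10^4 cells/well and co-treated with 5 mM glutamate and the test agent for 8 h. They were then loaded with 2 μM Fluo-4 AM and rinsed with phenol-red-free medium. Fluorescence images were quantified as fold change versus untreated control cells (mean ± SEM).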

HT-22 [5] = assay: Inhibition of glutamate-induced intracellular ROS generation in mouse HT22 cells at 50 to 100 uM after 8 hrs by DCF-DA probe based fluorescence microscopic analysis; type: functional, cell-based
Procedure, shortened: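 HT22 cells were seeded at 1 × 10^4 per well in DMEM/10% FBS at 37 °C, 5% CO2. They were exposed to 5 mM glutamate with or without compound for 8 h, loaded with 10 μM DCF-DA for 30 min and washed three times with PBS. DCF fluorescence was read at ex 495/em 517 nm on a plate reader and expressed against control; images were taken by fluorescence microscopy. Mean ± SEM.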

HT-22 [6] = assay: Inhibition of glutamate-induced intracellular calcium level in mouse HT22 cells at 100 uM after 8 hrs by Flu-4 AM probe based fluorescence microscopic analysis relative to control; type: functional; procedure, shortened: as §1
[7] = Antioxidant activity assessed as DPPH radical scavenging activity; type: functional
[8] = target: MAP kinase p38 (Mus musculus) (UniProt P47811+O08911+Q9WUI1+Q9Z1B7); assay: Inhibition of glutamate-induced p38 phosphorylation in mouse HT22 cells at 50 to 100 uM after 8 hrs by Western blot analysis; type: cell-based
Procedure, shortened: (§2)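 Mouse hippocampal HT22 cells were grown in DMEM with 10% FBS and penicillin/streptomycin at 37 °C in 5% CO2. Cells were exposed to 5 mM glutamate plus 50 or 100 μM compound for 8 h, then lysed in RIPA buffer with protease inhibitors. Lysates were run on SDS-PAGE and transferred to PVDF. Membranes were blocked in 5% milk and probed for 1 h with p-/total ERK1/2, JNK, p38 and GAPDH antibodies. Chemiluminescent bands were quantified as fold of control; mean ± SEM.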

[9] = Antioxidant activity assessed as DPPH radical scavenging activity at 100 uM; type: functional
Mus musculus = organism: Mus musculus; assay: Inhibition of glutamate-induced JNK phosphorylation in mouse HT22 cells at 50 to 100 uM after 8 hrs by Western blot analysis; type: cell-based; procedure, shortened: as §2
[10] = target: Mitogen-activated protein kinase 1 and 3 (ERK2 and ERK1) (Mus musculus) (UniProt P63085+Q63844); assay: Inhibition of glutamate-induced ERK1/2 phosphorylation in mouse HT22 cells at 50 to 100 uM after 8 hrs by Western blot analysis; type: cell-based; procedure, shortened: as §2
Chain of Mitogen-activated protein kinase 1 and 3 (ERK2 and ERK1) (Mus musculus) (P63085 whole entry, looked up): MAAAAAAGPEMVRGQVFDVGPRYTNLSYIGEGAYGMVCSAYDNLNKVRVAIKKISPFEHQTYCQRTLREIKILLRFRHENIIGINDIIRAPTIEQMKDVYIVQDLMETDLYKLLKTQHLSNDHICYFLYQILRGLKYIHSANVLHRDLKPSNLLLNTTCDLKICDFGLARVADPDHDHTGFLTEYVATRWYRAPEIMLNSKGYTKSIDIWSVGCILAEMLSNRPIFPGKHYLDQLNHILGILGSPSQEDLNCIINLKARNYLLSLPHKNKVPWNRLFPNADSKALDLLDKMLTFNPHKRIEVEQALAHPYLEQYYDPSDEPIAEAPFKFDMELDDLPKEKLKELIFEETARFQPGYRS
Chain of Mitogen-activated protein kinase 1 and 3 (ERK2 and ERK1) (Mus musculus) (Q63844 whole entry, looked up): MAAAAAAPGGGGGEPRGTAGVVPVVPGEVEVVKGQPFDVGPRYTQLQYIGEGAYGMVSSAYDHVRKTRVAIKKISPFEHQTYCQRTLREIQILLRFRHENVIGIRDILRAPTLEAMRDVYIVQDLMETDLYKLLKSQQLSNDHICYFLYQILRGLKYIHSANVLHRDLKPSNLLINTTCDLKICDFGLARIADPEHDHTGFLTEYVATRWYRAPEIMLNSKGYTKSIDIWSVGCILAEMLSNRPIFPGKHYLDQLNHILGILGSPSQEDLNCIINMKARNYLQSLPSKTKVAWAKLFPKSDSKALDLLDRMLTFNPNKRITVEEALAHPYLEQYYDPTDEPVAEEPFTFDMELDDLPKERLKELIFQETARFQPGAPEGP

## COc1cc(C)cc2c1C(=O)c1c(cc(O)c(O)c1O)C2=O
HT-22 [1]
  Activity: Active
HT-22 [2]
  Activity: Active
HT-22 [3]
  Activity: Dose-dependent effect
HT-22 [4]
  fold change (FC): 1.4
HT-22 [5]
  inhibition: Active
HT-22 [6]
  fold change (FC): 0.98
[7]
  Activity: Dose-dependent effect
  IC50: 42.2 µM
[8]
  inhibition: Active
[9]
  Activity: 70%
Mus musculus
  inhibition: Active
[10]
  inhibition: Active
